Data: ChEMBL document CHEMBL3227951, “Alkylating nucleosides 1. Synthesis and cytostatic activity of N-glycosyl(halomethyl)-1,2,3-triazoles. A new type of alkylating agent” (J Med Chem, 1979)
Values after ≈ are worked out from the molar mass of the structure shown. Active and inactive are the calls of the source. The calls are words filed in the database; no cut-off is given here.

What was measured:
HeLa = assay: In vitro cytostatic activity against human HeLa cells assessed as cell growth after 72 hrs by colorimetric method; format: functional; settings: read-out: ED50 (the source's name)
In short: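 HeLa cells at 10⁵ cells/mL in Eagle's minimal medium with 10% fetal calf serum, Leighton tubes, 37 °C. Compound added 2-3 h after attachment, suspended in sterile saline with 0.05% Tween 80 (10% of final volume). Incubated 72 h at 37 °C. Growth measured as cell protein by the Oyama-Eagle colorimetric method. 6-Mercaptopurine was the positive control. ED50 in μg/mL.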

Mus musculus [1] = assay: In vivo cytostatic activity against mouse Ehrlich carcinoma ascites allografted in ip dosed ICR swiss mouse assessed as median survival time administered qd for 9 days beginning 24 hrs after tumor implantation; format: functional, organism-based
In short: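 Female ICR Swiss mice (19-22 g) carrying Ehrlich ascites carcinoma, following NCI protocols 1100/1200. Compound suspended in 0.9% NaCl with 0.5% Tween 80 and given ip at 0.4 mL, once daily for 9 days starting 24 h after implantation. Groups of 6 treated and 30 control mice. 5-Fluorouracil at 20 mg/kg was the positive control. T/C = median survival of treated over control, ×100.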

[2] = In vivo cytostatic activity against mouse Ehrlich carcinoma ascites allografted in ICR swiss mouse assessed as median survival time at 100 mg/kg, ip administered qd for 9 days beginning 24 hrs after tumor implantation relative to control; format: functional; settings: route intraperitoneal
In short: (§1)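 Female ICR Swiss mice (19-22 g) bearing Ehrlich ascites carcinoma, per NCI protocols 1100/1200; compound suspended in 0.9% NaCl with 0.5% Tween 80, given ip at 0.4 mL once daily for 9 days from 24 h post-implant. Groups of 6 treated vs 30 controls; 5-fluorouracil 20 mg/kg/injection as positive control. T/C = treated/control median survival time as percentage.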

Mus musculus [3] = assay: Toxicity in ICR swiss mouse allografted with mouse Ehrlich carcinoma ascites assessed as change in body weight at 100 mg/kg, ip administered qd for 9 days beginning 24 hrs after tumor implantation; format: organism-based; parameters: dose 100 mg/kg, route intraperitoneal; settings: in vivo
In short: (§2)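 Female ICR Swiss mice (19-22 g) carrying Ehrlich ascites carcinoma. Compound suspended in 0.9% NaCl with 0.5% Tween 80 and given ip at 0.4 mL, once daily for 9 days starting 24 h after implantation. Groups of 6 treated and 30 control mice. Read-out is the weight difference in grams between treated and control animals.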

[4] = In vivo cytostatic activity against mouse Ehrlich carcinoma ascites allografted in ICR swiss mouse assessed as median survival time at 75 mg/kg, ip administered qd for 9 days beginning 24 hrs after tumor implantation relative to control; format: functional; settings: route intraperitoneal; in short: as §1
P388 = assay: In vivo cytostatic activity against mouse P388 cells allografted in mouse assessed as increase in host life span at 50 mg/kg; format: functional
Mus musculus [5] = assay: Toxicity in ICR swiss mouse allografted with mouse Ehrlich carcinoma ascites assessed as change in body weight at 75 mg/kg, ip administered qd for 9 days beginning 24 hrs after tumor implantation; format: organism-based; parameters: dose 75 mg/kg, route intraperitoneal; settings: in vivo; in short: as §2

| EC50 (HeLa) [µg/mL] | SMILES | Activity (Mus musculus [1]) | further results |
| --- | --- | --- | --- |
| > 100 | FCc1cn(Cc2ccccc2)nn1 |  |  |
| > 100 | CC(=O)N[C@@H]1[C@@H](OC(C)=O)[C@H](OC(C)=O)[C@@H](COC(C)=O)O[C@H]1n1nnc(CO)c1CO |  |  |
| 25 (≈ 55.8 µM) | CC(=O)OC[C@H]1O[C@@H](n2nncc2CCl)[C@H](OC(C)=O)[C@@H](OC(C)=O)[C@@H]1OC(C)=O |  |  |
| 20 (≈ 44.8 µM) | CC(=O)N[C@@H]1[C@@H](OC(C)=O)[C@H](OC(C)=O)[C@@H](COC(C)=O)O[C@H]1n1cc(CCl)nn1 |  |  |
| 3 (≈ 5.13 µM) | CC(=O)OC[C@H]1O[C@@H](n2nnc(CBr)c2CBr)[C@H](OC(C)=O)[C@@H](OC(C)=O)[C@@H]1OC(C)=O | inactive |  |
| 37 (≈ 82.6 µM) | CC(=O)OC[C@H]1O[C@@H](n2cc(CCl)nn2)[C@H](OC(C)=O)[C@@H](OC(C)=O)[C@@H]1OC(C)=O |  |  |
| 2 (≈ 7.93 µM) | BrCc1cn(Cc2ccccc2)nn1 | inactive |  |
| > 100 | CC(=O)OC[C@H]1O[C@@H](n2nnc(CO)c2CO)[C@H](OC(C)=O)[C@@H](OC(C)=O)[C@@H]1OC(C)=O |  |  |
| 20 (≈ 40.7 µM) | CC(=O)N[C@@H]1[C@@H](OC(C)=O)[C@H](OC(C)=O)[C@@H](COC(C)=O)O[C@H]1n1cc(CBr)nn1 |  |  |
| > 100 | CC(=O)N[C@@H]1[C@@H](OC(C)=O)[C@H](OC(C)=O)[C@@H](COC(C)=O)O[C@H]1n1cc(CO)nn1 |  |  |
| 2 (≈ 6.69 µM) | ICc1cn(Cc2ccccc2)nn1 | inactive |  |
| 18 (≈ 86.7 µM) | ClCc1cn(Cc2ccccc2)nn1 |  |  |
| 0.1 (≈ 0.657 µM) | Sc1ncnc2nc[nH]c12 [MERCAPTOPURINE ANHYDROUS] |  |  |
| 25 (≈ 55.9 µM) | CC(=O)N[C@@H]1[C@@H](OC(C)=O)[C@H](OC(C)=O)[C@@H](COC(C)=O)O[C@H]1n1nncc1CCl |  |  |
| 6 (≈ 12.1 µM) | CC(=O)OC[C@H]1O[C@@H](n2nnc(CCl)c2CCl)[C@H](OC(C)=O)[C@@H](OC(C)=O)[C@@H]1OC(C)=O |  |  |
| > 100 | CC(=O)N[C@@H]1[C@@H](OC(C)=O)[C@H](OC(C)=O)[C@@H](COC(C)=O)O[C@H]1n1nncc1CO |  |  |

| SMILES | EC50 (HeLa) [µg/mL] | Activity (Mus musculus [1]) | further results |
| --- | --- | --- | --- |
| CC(=O)OC[C@H]1O[C@@H](n2nncc2CBr)[C@H](OC(C)=O)[C@@H](OC(C)=O)[C@@H]1OC(C)=O | 4 (≈ 8.13 µM) | inactive |  |
| CC(=O)OC[C@H]1O[C@@H](n2cc(CI)nn2)[C@H](OC(C)=O)[C@@H](OC(C)=O)[C@@H]1OC(C)=O | 2 (≈ 3.71 µM) | Active | T/C [2]: 195%; Activity (Mus musculus [3]): -1.1 g |
| CC(=O)OC[C@H]1O[C@@H](n2cc(CBr)nn2)[C@H](OC(C)=O)[C@@H](OC(C)=O)[C@@H]1OC(C)=O | 3.5 (≈ 7.11 µM) | Active | T/C [4]: 145%; T/C (P388): 163%; Activity (Mus musculus [5]): -0.5 g |
